From the RNAGym collection of RNA variant scans (doi:10.1126/science.aae0568)
Variants at the floor of the assay were thinned out.

B1: tRNA (parent)
chain: GUUCCGUUGGCGUAAUGGUAACGCGUCUCCCUCCUAAGGAGAAGACUGCGGGUUCGAGUCCCGUACGGAACG

Variants of: B1
Test: yeast fitness relative to wild type (ratio to wild type); higher = fitter; tRNA-Arg(CCU), competitive growth, 37 C, YPD
Outline: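 Variants of the tRNA-Arg(CCU) gene, chemically synthesised with a 3% per-site mutation rate at 69 sites, were placed at the native genomic locus in Saccharomyces cerevisiae. The pooled strains were competed in YPD at 37°C for 24 hours in six parallel replicates. Gene amplicons from the start population and from each end population were read by 100-nucleotide paired-end sequencing. Darwinian fitness relative to wild type came from changes in genotype frequencies; genotypes needed ≥ 100 starting reads, and estimates < 0.5 were set to 0.5.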

Q: Which yeast fitness does the source give for C5U A15C U32A U47C here?
A: ≤ 0.5

Q: With C5U A14G C22A as the variant, how does the yeast fitness read?
A: ≤ 0.5

Q: With C5U A14G C22U as the variant, how does the yeast fitness read?
A: ≤ 0.5

Q: Which yeast fitness does the source give for C5U C11U A14G A15G G48C here?
A: ≤ 0.5

Q: Which yeast fitness does the source give for C5U A20G G44C here?
A: 0.764

Q: With C5U A20C G23C C24U C31U as the variant, how does the yeast fitness read?
A: ≤ 0.5

Q: With C5U A14G U28C as the variant, how does the yeast fitness read?
A: 0.562

Q: For C5U A21U C30G, which yeast fitness is on record?
A: 0.632

Q: For C5U A42G U47A, which yeast fitness is on record?
A: 0.619

Q: With C5U A57C C62U as the variant, how does the yeast fitness read?
A: 0.54

Q: Which yeast fitness does the source give for C5U A20G C24G U26G A37C A57G C66A here?
A: ≤ 0.5

Q: With C5U A15C C27U C29U A57C as the variant, how does the yeast fitness read?
A: ≤ 0.5

Q: For C5G U35A C60A, which yeast fitness is on record?
A: ≤ 0.5

Q: With C5G U59G A65G as the variant, how does the yeast fitness read?
A: 0.614

Q: For C5U A21C U54C A65U, which yeast fitness is on record?
A: 0.643

Q: Which yeast fitness does the source give for C5U A57G here?
A: 0.807

Q: For C5U A57C, which yeast fitness is on record?
A: 0.659

Q: For C5U A42G G51C, which yeast fitness is on record?
A: 0.549

Q: Which yeast fitness does the source give for C5U A21G C22G A43U here?
A: 0.533

Q: With C5U A14U C27G as the variant, how does the yeast fitness read?
A: ≤ 0.5

Q: For C5U A20C G58A, which yeast fitness is on record?
A: ≤ 0.5

Q: Which yeast fitness does the source give for C5G U35A G51A here?
A: ≤ 0.5

Q: With C5U A57C G58C U59G C66U as the variant, how does the yeast fitness read?
A: ≤ 0.5

Q: For C5U A15U C55A, which yeast fitness is on record?
A: ≤ 0.5

Q: Which yeast fitness does the source give for C5G U35C here?
A: 0.71

Q: For C5U A37G A43C U59C C62U, which yeast fitness is on record?
A: ≤ 0.5

Q: For C5U C11A G44C, which yeast fitness is on record?
A: ≤ 0.5

Q: With C5U A15C G23C G56A as the variant, how does the yeast fitness read?
A: ≤ 0.5

Q: With C5U A15C U32A G52C C62G U64C as the variant, how does the yeast fitness read?
A: ≤ 0.5

Q: For C5U A15G C46G, which yeast fitness is on record?
A: 0.892

Q: With C5U A37C C46U U53C A69C as the variant, how does the yeast fitness read?
A: ≤ 0.5

Q: With C5U C11G U19G C24G C30U as the variant, how does the yeast fitness read?
A: 0.547

Q: With C5U C11G C33A as the variant, how does the yeast fitness read?
A: 0.557

Q: For C5U A20G C46G C49G, which yeast fitness is on record?
A: ≤ 0.5

Q: Which yeast fitness does the source give for C5G U64C here?
A: 0.978

Q: For C5U A20G A21G C31U, which yeast fitness is on record?
A: ≤ 0.5

Q: With C5U A14G U16A C30U as the variant, how does the yeast fitness read?
A: ≤ 0.5

Q: For C5U A20G A37G G67A, which yeast fitness is on record?
A: ≤ 0.5

Q: Which yeast fitness does the source give for C5U A20U C24U C27U A45G here?
A: ≤ 0.5

Q: With C5U C11A A21G A40U G68C as the variant, how does the yeast fitness read?
A: ≤ 0.5

Q: With C5G U26C G44A A70U as the variant, how does the yeast fitness read?
A: 0.546

Q: Which yeast fitness does the source give for C5U C11A C24G C27G A36U G38C G67C here?
A: ≤ 0.5

Q: For C5G U32C G58C, which yeast fitness is on record?
A: 0.665

Q: For C5G U26C G44A C62A, which yeast fitness is on record?
A: ≤ 0.5

Q: Which yeast fitness does the source give for C5U C11G C24G here?
A: ≤ 0.5

Q: Which yeast fitness does the source give for C5U A37U A69U here?
A: 0.634

Q: For C5U A20C C22U A36G G52C, which yeast fitness is on record?
A: ≤ 0.5

Q: Which yeast fitness does the source give for C5U A37C G39C here?
A: ≤ 0.5

Q: For C5U C11U A15C U28A C62U C66A, which yeast fitness is on record?
A: ≤ 0.5

Q: For C5G U26C G44A A69U, which yeast fitness is on record?
A: ≤ 0.5

Q: With C5U A45U G56A as the variant, how does the yeast fitness read?
A: 0.715

Q: With C5G U53A as the variant, how does the yeast fitness read?
A: 0.658

Q: Which yeast fitness does the source give for C5G U53C here?
A: 0.866

Q: Which yeast fitness does the source give for C5U A14C A21G C30G C34U G39A C55U here?
A: ≤ 0.5

Q: For C5U A15C C34G A37G A65G, which yeast fitness is on record?
A: ≤ 0.5

Q: With C5U A43G C62A as the variant, how does the yeast fitness read?
A: 0.588

Q: With C5U A21U C30G C66U as the variant, how does the yeast fitness read?
A: ≤ 0.5

Q: For C5U A15U G51C C61G C62G, which yeast fitness is on record?
A: 0.776

Q: For C5U A45G G63A, which yeast fitness is on record?
A: 0.708

Q: Which yeast fitness does the source give for C5U A37C U47C C61U here?
A: ≤ 0.5

Q: Which yeast fitness does the source give for C5U A42U A69U here?
A: 0.728

Q: Which yeast fitness does the source give for C5U C11G C24U A42C here?
A: 0.552

Q: Which yeast fitness does the source give for C5U A15U U35C A45C here?
A: ≤ 0.5

Q: For C5U A21G G25A A42U G58A, which yeast fitness is on record?
A: 0.744

Q: With C5U A20C G44C as the variant, how does the yeast fitness read?
A: 0.573

Q: For C5G U47A G52A G68C, which yeast fitness is on record?
A: ≤ 0.5

Q: With C5U A37C U54A as the variant, how does the yeast fitness read?
A: ≤ 0.5

Q: With C5U A14C A45C as the variant, how does the yeast fitness read?
A: ≤ 0.5

Q: Which yeast fitness does the source give for C5U A45G C49G U59C C60U A69C here?
A: ≤ 0.5

Q: With C5U A14U A15C as the variant, how does the yeast fitness read?
A: 0.727

Q: With C5U A20G C49G G52A A57C as the variant, how does the yeast fitness read?
A: ≤ 0.5

Q: For C5U A70C, which yeast fitness is on record?
A: 1.06

Q: Which yeast fitness does the source give for C5G U35G C49A here?
A: ≤ 0.5

Q: For C5U A14U C27G G38C G63A, which yeast fitness is on record?
A: ≤ 0.5

Q: For C5U C11A U28G G44C, which yeast fitness is on record?
A: ≤ 0.5

Q: For C5U A21G C33G G38A C60A, which yeast fitness is on record?
A: ≤ 0.5

Q: For C5U A14G C33G A40G C60G, which yeast fitness is on record?
A: ≤ 0.5

Q: Which yeast fitness does the source give for C5U A14C C27U C33G C55G C61U here?
A: ≤ 0.5

Q: For C5U A20U C55G G68A, which yeast fitness is on record?
A: ≤ 0.5

Q: With C5U A15C G18A U35C A42G as the variant, how does the yeast fitness read?
A: ≤ 0.5

Q: For C5U A45C C55U G68C, which yeast fitness is on record?
A: 0.57

Q: For C5U A20C U26G C30U C49U C66G, which yeast fitness is on record?
A: ≤ 0.5

Q: Which yeast fitness does the source give for C5U A42U A43G here?
A: 0.63
